# Glyco luc inh: N-linked glycosylation inhibition | D54 ERlucT glycosylation luciferase reporter, 24 h; percent of 100 nM tunicamycin response | reporter increase, % at 12.5 µM | actives 0.23% (n = 360,000) | AID 588692;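 active = mean luciferase reporter signal, scaled so untreated is 0 and the glycosylation-blocking control 100, at or above a set limit in every replicate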;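 note: luciferase carries N-glycosylation sites so blocking glycosylation raises the light; 0% = median of neutral control wells and 100% = median of 100 nM tunicamycin wells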
# ALR H2O2 inh: inhibitors of human sulfhydryl oxidase ALR. P55789. purified ALR, DTT oxidation, H2O2 HRP-luminol luminescence. inhibition, % (no concentration beside the values). actives 3.8% (n = 290,000). AID 485317;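 active = mean replicate inhibition above about 79%, with every replicate also reaching it, limit read from the data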
# Target sequence (P55789 whole entry, looked up): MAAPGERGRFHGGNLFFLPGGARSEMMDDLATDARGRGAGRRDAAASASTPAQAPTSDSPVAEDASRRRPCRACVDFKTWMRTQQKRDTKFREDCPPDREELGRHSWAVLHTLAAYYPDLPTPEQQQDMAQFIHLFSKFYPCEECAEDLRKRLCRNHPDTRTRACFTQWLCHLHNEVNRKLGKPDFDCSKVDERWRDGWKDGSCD
# T cell HTS: T cell immune modulation candidate; actives 0.068% (n = 330,000); 2C CD8+ T cell-vesicle binding, flow cytometry; stronger effect = lower value; response (vesicle binding), % at 7 µM;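 active = response, share of CD8 T cells binding vesicles, and their 90th percentile fluorescence all below set limits, cut at about 80% in these data, passing the limit was not always enough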;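 note: values below 100% mean blocked vesicle binding to the CD8+ T cells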
#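 Benchmarks: naked versus QL9-loaded vesicles / Assay system: purified 2C TCR transgenic mouse naive CD8+ T cells / Technique: high-throughput flow cytometry with anti-B7-1 and anti-CD8 staining / Timing: Cell–vesicle co-incubation 1.5 h at 37 °C, staining 20 min on ice / Read-out: percent CD8+ FL2 mean versus row control / Probe or stimulus: QL9-loaded Drosophila micro-vesicles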
# An asterisk follows results filed as active; i = inactive; u = inconclusive; x = not tested or not shown. Only a selection was taken, and hits are over-represented in it overall.
SMILES,Glyco luc inh,ALR H2O2 inh,T cell HTS
Cc1cc(-c2nnc3n2N=C(c2ccccc2)CS3)n[nH]1,3,3,i
COc1ccc(Cl)cc1NC(=O)CN(C)C1CCS(=O)(=O)C1 (configuration not stated),0,x,398
Nn1c(Cc2ccccc2)n[nH]c1=S,1,95*,547
O=C(NCc1ccccc1)c1cccc(COc2ccccc2Cl)c1,-3,-2,380
Cc1c(C(=O)C(=O)N2CCN(Cc3ccc4c(c3)OCO4)CC2)c2ccccc2n1C,-3,-1,366
CC(=O)NCCNC(=O)c1ccc(CSc2nc3ccccc3s2)cc1,-21,99*,235
Cc1cccc(N2C(=O)C(O)=C(C(=O)c3cccs3)C2c2cccc(Oc3ccccc3)c2)n1 (configuration not stated),0,98*,135
COc1cccc(/C=N/N2CCN(C)CC2)c1,3,14,228
CCN(CC)c1ccc(NC(=O)CSc2nc3ccccc3c(=O)[nH]2)cc1,1,u,176
CCN(CC)CCN1C(=O)c2cccc3cc(N)cc(c23)C1=O,60*,-10,138
CCCC[n+]1ccn(-c2nc3ccccc3nc2[N-]S(=O)(=O)c2cccs2)c1,1,7,216
CC1CCCCC1NC(=O)CSc1nnc(-c2ccco2)n1C (configuration not stated),0,x,384
Cc1cc2c(Nc3cccc(O)c3)ncnc2s1,-5,99*,202
COC(=O)Nc1ccc(NC(C)=O)cc1,0,-21,343
CCCN(Cc1cc2ccc(C)cc2[nH]c1=O)S(=O)(=O)c1ccccc1,-2,-22,111
O=C(CN(C(=O)CCC(=O)Nc1nccs1)c1cccc(F)c1)NCCc1ccccc1,0,-4,366
CCOc1cc(CNc2ncnc3nc[nH]c23)ccc1OC,2,-9,661
Cc1cc2oc(=O)cc(CN3CCCCC3C)c2cc1C (configuration not stated),-4,-1,468
CN(C)c1ccc2nc3ccc(=[N+](C)C)cc-3sc2c1,-16,99*,152
Cc1ccccc1Nc1c(-c2ccccn2)nc2ccccn12,8,99*,265
Cc1onc(C(=O)NCc2ccccn2)c1[N+](=O)[O-],3,2,197
COC(=O)c1ccc(C(=O)N2CCCC(CNC(=O)c3ccccc3Cl)C2)cc1 (configuration not stated),-3,2,436
COc1ccc(/C=N/NC(=O)c2cc[n+]([O-])cc2)cc1OC,0,2,182
COc1cc(OC)cc(C(=O)N2CCN=C2SCc2cccnc2)c1,2,100*,402
O=C1C(=O)N(CCN2CCOCC2)C(c2ccc(Cl)cc2)/C1=C(/O)c1ccc(S(=O)(=O)N2CCOCC2)cc1 (configuration not stated),-1,6,212
SMILES,Glyco luc inh,ALR H2O2 inh,T cell HTS
COc1cc(C=NNC(=O)c2ccccc2-n2cccc2)ccc1O,1,99*,308
Cc1c(NC(=O)c2cc(-n3cnnc3)ccc2Cl)cccc1-c1nc2ccccc2s1,-11,88*,310
COc1ccc(OC)c(NC(=O)Nc2nnc(COCCO)s2)c1,0,x,x
N#Cc1c(-c2cccc(Cl)c2)[nH]c(=S)[nH]c1=O,1,80*,216
Cc1cc(Nc2ccc(Cl)cc2)n(-c2cccc(Cl)c2)n1,-6,51,201
CCCCCn1c(=O)c(C(=O)OCC)c(O)c2ccccc21,1,x,260
O=C(Cc1ccccc1)N1CCN=C1SCc1ccc([N+](=O)[O-])cc1,-1,x,252
COc1ccc(NC2CCCN(C(=O)c3cccs3)C2)cc1 (configuration not stated),1,99*,433
CC[C@@]1(C(=O)OC)N[C@H](CN(C)C(=O)Nc2ccc(OC)cc2)[C@@H]2C(=O)N(Cc3ccccc3)C(=O)[C@@H]21,2,2,376
Cc1c(C(=O)NCc2ccc3c(c2)OCO3)sc(=O)n1Cc1cccc(F)c1,-3,x,x
O=C(CSc1nc2ccccc2o1)Nc1nc(-c2ccccc2)cs1,-9,99*,i
O=C(CSc1nc(O)cc(=O)n1-c1ccc(Cl)c(Cl)c1)Nc1ccc(Cl)cc1Cl,0,98*,251
O=C(O)CSc1nc(-c2ccccc2)c(-c2ccccc2)[nH]1,0,x,282
O=C(Cn1nc(CNc2ccc(Br)cc2)[n+]2c1CCCCC2)c1ccc([N+](=O)[O-])cc1,2,18,88
Cc1ccc(-c2cc3nc(-c4ccccc4)cc(NCCCO)n3n2)cc1,4,x,x
O=C(/C=C/C(=O)N1CCc2ccccc2C1)N1CCc2ccccc2C1,0,85*,65
CC(C(=O)NC(=O)NC1CCCCC1)N1CCN(c2ccc(O)cc2)CC1 (configuration not stated),-2,99*,342
CC1(C(=O)Nc2ccc3ccccc3c2)CCC(=O)N1CCc1c[nH]c2ccccc12 (configuration not stated),-1,x,x
Cc1ccc(S(=O)(=O)NNC(=O)c2ccncc2)cc1,0,67,276
Cc1ccc(-c2csc(NC(=O)CSC3=NCCS3)n2)cc1,4,100*,247
COc1ccc(C2(C)NC(=O)N(CC(=O)Nc3ccc(C)cc3Br)C2=O)cc1OC (configuration not stated),-1,3,323
Nc1cc(N)cc(C(=O)c2ccccc2)c1,2,x,x
C=CCNC(=O)c1onc(CSc2cc(C)ccc2C)c1C(=O)O,2,86*,286
CC1(C(=O)NS(=O)(=O)c2ccc(Br)cc2)CCN1C(=O)Cc1ccsc1 (configuration not stated),4,x,x
CCn1c(N)c(C(=O)NCc2ccco2)sc1=S,1,x,297
SMILES,Glyco luc inh,ALR H2O2 inh,T cell HTS
C/C(=N\NC(=O)c1ccccc1C)c1cccc([N+](=O)[O-])c1,2,-18,486
CCN1C(=O)/C(=C\N(C)C)NC1=S,0,98*,208
O=S(=O)(NCC(c1cccs1)N1CCc2ccccc2C1)c1ccccc1 (configuration not stated),-4,-10,315
CCn1cnc2cc(NCc3ccncc3)ccc21,5,82*,577
CCN(CC)C(=O)[C@H]1CC(CC(=O)NCC23CC4CC(CC(C4)C2)C3)C(=O)N2CCc3c([nH]c4ccc(OC)cc34)[C@]12C (some centres not stated),-3,x,x
C=CCN1C(=O)/C(=C\C=C2\N(C)c3ccccc3C2(C)C)SC1=S,-1,0,770
COc1ccc(/C=N/Nc2cc(C)nc(N)n2)cc1,0,0,208
CC1(C(=O)NS(=O)(=O)C2CC2)CCCN(C(=O)c2ccccc2C(F)(F)F)C1 (configuration not stated),1,x,x
Cc1ccc([C@@H]2CC(=O)[C@@H]3CN(S(=O)(=O)c4ccccc4C)[C@H](c4ccc(Cl)cc4)C[C@@H]3N2S(=O)(=O)c2ccc(C)cc2)cc1,-16,x,x
COc1cc(/C=N/NC(=O)C(=O)/C=C2\NC(C)(C)Cc3ccccc32)ccc1O,0,82*,94
O=C1CSC(c2cccs2)N1c1ccccc1 (configuration not stated),-3,x,717
COc1ccc(CNC(=O)CS(=O)Cc2nc(-c3ccc(C)cc3)oc2C)cc1 (configuration not stated),2,99*,i
N/C(=N\OC(=O)c1ccc(Br)o1)c1ccccn1,-13,4,189
CCOc1ccc(NC(C)c2cc(Cl)ccc2O)cc1 (configuration not stated),-2,99*,204

# Screening results as filed in PubChem.
